Compound activity from PubChem.
Rows were chosen to be rich in hits. Some 2.9% of all compounds tested hit in one or more screens of this group.
TRPC4 potent – allosterically enhances the mouse TRPC4 cation channel. Q9QUQ5. HEK293 TRPC4beta/mu-opioid, DAMGO EC20, Fluo-4 Ca2+ flux; active compounds read high. B-score at 10 µM. 310,000 tested, 0.42% active;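 active = B-score of calcium response area above 5 SD of library B-scores, with initial fluorescence ratio within 5 SD of library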;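 also: B-score of integrated fluorescence ratio over time as area under calcium response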
TRPC6 inh – blocks the mouse TRPC6 cation channel. 310,000 tested, 1.1% active. HEK293-TRPC6, membrane potential dye, ACh-evoked depolarization; active compounds read low. AID 2553. Q61143. B-score at 10 µM;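 active = B-score under library mean minus 3 SD, initial fluorescence not abnormally high, positive integrated signal ratio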;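 also: B-score derived from integrated fluorescence ratio over the kinetic read; more negative B-score means stronger inhibition of depolarization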
Target sequence (Q61143 whole entry, looked up): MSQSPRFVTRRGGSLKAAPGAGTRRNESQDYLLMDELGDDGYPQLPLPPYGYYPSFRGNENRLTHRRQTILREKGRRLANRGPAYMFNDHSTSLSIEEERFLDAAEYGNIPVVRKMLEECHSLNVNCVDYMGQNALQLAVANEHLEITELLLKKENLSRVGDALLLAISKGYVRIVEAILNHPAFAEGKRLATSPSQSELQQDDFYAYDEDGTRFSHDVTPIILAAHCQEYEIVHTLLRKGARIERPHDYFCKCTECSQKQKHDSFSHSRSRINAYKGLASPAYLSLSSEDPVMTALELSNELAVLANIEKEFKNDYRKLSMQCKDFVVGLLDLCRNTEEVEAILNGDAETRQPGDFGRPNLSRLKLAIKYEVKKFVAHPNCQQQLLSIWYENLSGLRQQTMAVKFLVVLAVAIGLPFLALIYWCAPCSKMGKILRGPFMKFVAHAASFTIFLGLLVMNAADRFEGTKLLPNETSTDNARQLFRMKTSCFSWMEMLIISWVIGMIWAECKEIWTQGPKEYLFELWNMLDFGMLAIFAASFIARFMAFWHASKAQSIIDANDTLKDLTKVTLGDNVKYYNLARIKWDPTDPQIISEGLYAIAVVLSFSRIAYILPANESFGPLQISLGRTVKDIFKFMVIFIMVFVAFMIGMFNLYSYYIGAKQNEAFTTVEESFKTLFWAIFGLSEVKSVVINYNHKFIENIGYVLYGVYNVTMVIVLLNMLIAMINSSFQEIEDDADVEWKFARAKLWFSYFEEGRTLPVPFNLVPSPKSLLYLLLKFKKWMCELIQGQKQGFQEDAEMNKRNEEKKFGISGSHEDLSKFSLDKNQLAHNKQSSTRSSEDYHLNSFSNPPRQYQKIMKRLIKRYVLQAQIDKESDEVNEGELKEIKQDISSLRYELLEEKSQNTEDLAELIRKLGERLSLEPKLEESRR
TRPC6 activator – activators of mouse TRPC6 channel; Q61143; HEK293-TRPC6 membrane potential dye fluorescence; active compounds read high; B-score at 10 µM; 310,000 tested, 0.13% active;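 active = B-score of the integrated fluorescence ratio above library mean plus 3 SD, and starting fluorescence ratio within library mean plus 5 SD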;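 also: higher score means more depolarization so channel activation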
TRPC4 inh – blocks the mouse TRPC4 cation channel. HEK293 TRPC4beta/mu-opioid, DAMGO-evoked Fluo4 calcium flux; active compounds read low. 300,000 tested, 0.39% active. B-score at 10 µM. Q9QUQ5;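 active = B-score over 3 SD under the library average, no early fluorescence shift, positive overall ratio signal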
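Assay system: Stable TRPC4beta/mu-opioid receptor HEK293 cells | Reagent: DAMGO in two steps, submaximal then maximal | Compound dosing: Single concentration per test compound | Signal: Fluo4 Ca2+ flux fluorescence | Evaluation: Per-well B score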
TRPC4 agonist – opens the mouse TRPC4 cation channel | B-score at 10 µM | AID 2237 | HEK293 TRPC4beta/mu-opioid, Fluo4 calcium fluorescence; active compounds read high | 310,000 tested, 0.49% active | Q9QUQ5;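 active = B-score above 5 SD of library B-scores, and initial fluorescence ratio not above library mean plus 5 SD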;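 also: positive B-score marks a calcium rise read as TRPC4 activation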
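Material: TRPC4beta and mu-opioid receptor HEK293 stable cells | Incubation: 45 min room-temperature Fluo4 loading, 110 s read | Detection: Kinetic Fluo4 calcium fluorescence | Measure: Integrated baseline-normalised fluorescence ratio, converted to per-well B score | Benchmarks: Low control buffer alone, high control maximal DAMGO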
Kir21 block – inhibitors of mouse Kir2.1 inward-rectifier potassium channel; AID 1672; HEK293-Kir2.1, FluxOR thallium flux fluorescence; active compounds read low; B-score at 10 µM; P35561; 310,000 tested, 0.85% active;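 active = fluorescence ratio B-score at or below minus 3 SD of library scores, with starting-brightness B-score within 2 SD, cut at about -4.2 in these data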;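 also: channel flux triggered by added potassium and thallium sulfate stimulus; B-score of peak minus minimum fluorescence over baseline after thallium stimulus; more negative B-score means stronger Kir2.1 block with less thallium influx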
TRPC4 sel inh 2 – second selectivity test of TRPC6 inhibitors: effect on mouse TRPC4; shares compounds with TRPC6 inh; HEK293 TRPC4/MOR, membrane potential dye fluorescence; channel activated by saturating DAMGO dose; inhibition, % at 10 µM; 920 tested, 42% active;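 active = compounds whose fluorescence signal differed from control wells by over 3 SD, either direction, in both duplicate plates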
TRPC4 spec – selectivity of TRPC6 inhibitors: effect on mouse TRPC4; shares compounds with TRPC6 inh; HEK293 TRPC4/mu-opioid, membrane potential fluorescence; activity change, negative = inhibition, % at 10 µM; 920 tested, 61% active;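 active = rise or fall in signal beyond 3 SD of buffer-only wells in both replicate plates, either sign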;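 also: integrated kinetic ratio of fluorescence range over baseline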
HEK293 MPD ctr 2-1 – second counter-screen for TRPC6 inhibitors: parental HEK293 cells | shares compounds with TRPC6 inh | parental HEK293 membrane potential dye fluorescence; maximal acetylcholine challenge after compound addition | signal change vs control, % at 10 µM | 920 tested, 31% active | AID 2779;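 active = membrane potential signal moving either way by over 3 SD of the maximum-effect control, in both duplicate plates, meaning non-specific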
HEK293 MPD ctr-1 – parental HEK293 nonspecific activity of TRPC6 inhibitors. membrane potential signal change, % at 10 µM. parental HEK293 membrane potential dye fluorescence. 920 tested, 60% active. shares compounds with TRPC6 inh;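 active = membrane potential signal shifting up or down by more than 3 SD of buffer-only wells, on both duplicate plates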
HEK293 MPD ctr-2 – counter-screen for TRPC6 modulators: effect in parental HEK293 cells; shares compounds with TRPC6 inh; membrane potential dye fluorescence; membrane potential signal change, % at 10 µM; 2,400 tested, 51% active; AID 488924;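 active = membrane potential signal moves up or down beyond 5 SD from buffer-only wells, on both duplicate plates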
HEK293 MPD ctr 2-2 – second counter-screen for TRPC6 modulators: effect in parental HEK293 cells | shares compounds with TRPC6 inh | membrane potential dye fluorescence; after compound, maximal acetylcholine stimulation | inhibition, % at 10 µM | 2,400 tested, 14% active | AID 488926;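 active = membrane potential signal drops by more than 5 SD from the mean control signal, in both duplicate plates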;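 also: plate controls were acetylcholine ECmax control wells for no effect and buffer only wells for full effect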
TRPC4/MOR mod – selectivity of TRPC6 modulators against mouse TRPC4; shares compounds with TRPC6 inh; HEK293 TRPC4/mu-opioid, membrane potential fluorescence; percent change from control (negative = decrease, positive = increase), % at 10 µM; 2,400 tested, 69% active; AID 488927;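 active = membrane potential signal moved up or down beyond 5 SD of buffer control wells, in both duplicate plates, actives on both sides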;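 also: plate controls were assay buffer wells for no effect and DAMGO maximal-effect wells for full effect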
TRPC4/MOR inh 2 – second check of whether TRPC6 modulators also affect mouse TRPC4. shares compounds with TRPC6 inh. HEK293 TRPC4/mu-opioid, membrane potential dye fluorescence; stimulated with maximal-effect DAMGO. inhibition, % at 10 µM. 2,400 tested, 55% active. AID 488928;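 active = drop in membrane potential signal beyond 5 SD of the control wells in both duplicate plates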;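 also: TRPC4 counter screen for TRPC6 hits run under conditions tuned for TRPC6 not TRPC4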
TRPC6 inh conf – mouse TRPC6 inhibitor confirmation | shares compounds with TRPC6 inh | HEK293-TRPC6, membrane potential dye, ACh-evoked depolarization | inhibition, % at 10 µM | 3,300 tested, 43% active | AID 488960;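 active = fluorescence ratio falls more than 5 SD below the full-stimulation control mean, in both duplicate runs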;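 also: integrated fluorescence ratio of peak minus minimum over baseline after agonist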
TRPC6 act conf – confirmation of mouse TRPC6 activators. shares compounds with TRPC6 inh. HEK293-TRPC6 membrane potential dye fluorescence, FDSS. activation, % at 10 µM. 2,800 tested, 11% active;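 active = ratio signal rise beyond 5 SD above unstimulated control wells' mean, seen in both duplicate runs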;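 also: plate controls were buffer EC0 wells for no effect and acetylcholine ECmax response for full effect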
* marks the source's active call; other numbers are inactive results; i = inactive; . = not tested or not shown; ! = repeats disagree.

SMILES	TRPC4 potent	TRPC6 inh	TRPC6 activator	TRPC4 inh	TRPC4 agonist	Kir21 block	HEK293 MPD ctr-2	HEK293 MPD ctr 2-2	TRPC4/MOR mod	TRPC4/MOR inh 2	TRPC6 inh conf	TRPC6 act conf	others
O=C(Nc1ccc2c(c1)OCCO2)c1c[nH]c(=O)n(-c2ccc(F)c(Cl)c2)c1=O	i	i	i	i	i	-0.05	.	.	.	.	.	.
O=C(CCOc1ccccc1)OCC(=O)c1cc2ccccc2o1	i	-9.3*	i	i	i	0.43	.	.	.	.	i	i	TRPC4 sel inh 2=i;TRPC4 spec=i;HEK293 MPD ctr 2-1=i;HEK293 MPD ctr-1=i
O=C(O)c1ccc(NC(=S)Nc2ccccc2)cc1	i	i	i	i	i	1.1	.	.	.	.	.	.
COc1ccc(-n2c(C)cc(C)c(C(C)=O)c2=S)cc1	i	i	i	i	i	-2.9	.	.	.	.	.	.
O=C(c1cccc(Cl)c1)N1CCN(C2CCCCCC2)CC1	i	-5.7*	i	i	i	-2.6	171%*	i	36%*	i	66%*	.
COc1ccc(-n2c(-c3ccc(Br)cc3)c[n+]3c2CCc2ccccc2-3)cc1	i	-5.3*	i	i	i	-5.9*	-150%*	i	18%*	62%*	i	i
CCN(CC)CCn1c(=S)[nH]c2cc(C(=O)N3CC=C(c4ccccc4)CC3)ccc2c1=O	i	i	i	i	i	-0.06	.	.	.	.	.	.
CCN(CC)c1ccc(/C=C(/C#N)C(=O)NCc2ccccc2)o1	i	i	19*	i	i	-3.3	590%*	i	183%*	i	i	132%*
CCOC(=O)C(=CNc1nc(-c2ccccc2)c(C(=O)Nc2ccc(-c3ccccc3)cc2)s1)C(=O)OCC	i	i	i	i	i	1.9	.	.	.	.	.	.
COc1ccc2nc(C)cc(Nc3ccc(N4CCN(C)CC4)cc3)c2c1	i	-9.6*	i	i	i	1.3	.	.	.	.	86%*	i	TRPC4 sel inh 2=57%*;TRPC4 spec=-24%*;HEK293 MPD ctr 2-1=-94%*;HEK293 MPD ctr-1=-292%*
CN(c1ccccc1)P(=O)(N(C)c1ccccc1)N(C)c1ccccc1	i	-9.5*	i	i	i	-5.5*	.	.	.	.	66%*	.	TRPC4 sel inh 2=i;TRPC4 spec=29%*;HEK293 MPD ctr 2-1=i;HEK293 MPD ctr-1=15%*
O=[N+]([O-])c1nn(-c2ccccc2)n(O)c1=NC1CCN(Cc2ccccc2)CC1	i	i	i	i	i	-0.86	.	.	.	.	.	.
COc1ccc(-c2cc3nc(C)cc(-c4ccc(OC)cc4)n3n2)cc1	i	i	i	i	i	-0.19	.	.	.	.	.	.
Cc1ccc2nc(-c3cccc(N)c3)oc2c1	i	-5.5*	i	i	i	0.16	i	i	i	i	i	i
Clc1ccccc1Sc1ccc(-c2ccccn2)s1	i	i	i	i	i	2.6	.	.	.	.	.	.
CC(C)c1ccc(N2C(=O)CC(Sc3nc4ccccc4o3)C2=O)cc1 (stereo unspecified)	i	-7.4*	i	i	i	0.38	.	.	.	.	i	i	TRPC4 sel inh 2=i;TRPC4 spec=i;HEK293 MPD ctr 2-1=i;HEK293 MPD ctr-1=i
O=C(c1ccc(COc2ccccc2Br)o1)N1CCCCCC1	i	i	i	i	i	-0.19	.	.	.	.	.	.
CCOC(=O)N1CCN(C(=S)NC(=O)C23CC4CC(CC(C4)C2)C3)CC1	i	-5*	i	i	i	-0.28	i	i	i	i	i	i
CC(=O)c1c(C)nc2cc(Cl)ccc2c1N	i	-5.8*	i	i	i	-0.03	-66%*	i	-12%*	32%*	i	i
O=[N+]([O-])c1nn(-c2ccc3c(c2)OCCO3)n(O)c1=NC1CCN(Cc2ccccc2)CC1	i	-8.6*	i	i	i	0.97	.	.	.	.	i	i	TRPC4 sel inh 2=i;TRPC4 spec=i;HEK293 MPD ctr 2-1=i;HEK293 MPD ctr-1=i
C=CCc1cc(C=O)cc(OCC)c1O	i	i	i	i	i	0.93	.	.	.	.	.	.
CC1(C)Cc2nc3oc4c(=O)n(CC(=O)Nc5ccc(Cl)cc5)cnc4c3cc2CO1	i	-8.3*	i	i	i	-0.08	.	.	.	.	i	i	TRPC4 sel inh 2=i;TRPC4 spec=i;HEK293 MPD ctr 2-1=i;HEK293 MPD ctr-1=i
Oc1ccc(Nc2ccnc3cc(Cl)ccc23)cc1	i	i	i	i	i	1.8	.	.	.	.	.	.
CCC(C)NC(=O)Cn1cc(S(=O)(=O)N2CCN(c3ccccc3F)CC2)c2ccccc2c1=O (stereo unspecified)	i	i	i	i	i	-0.52	.	.	.	.	.	.
CCCCCn1c(=NC(=O)c2ccco2)c(C(=O)OCC)cc2c(=O)n3ccccc3nc21	i	i	i	i	i	-0.11	.	.	.	.	.	.
COc1ccc(CNC(C)C23CC4CC(CC(C4)C2)C3)c(OC)c1OC (stereo unspecified)	i	-8.1*	i	i	i	-2	.	.	.	.	96%*	.	TRPC4 sel inh 2=i;TRPC4 spec=35%*;HEK293 MPD ctr 2-1=i;HEK293 MPD ctr-1=19%*
OCC1(Cc2cccc(Cl)c2)CCCN(Cc2ccc(F)c(F)c2)C1 (stereo unspecified)	i	i	i	i	i	-0.82	.	.	.	.	.	.
